High-throughput results: PubChem BioAssay, several laboratories
Autophagy mod – alters autophagy in cells; calls only at 10 µM (by protocol); MEF GFP-LC3 puncta imaging; test concentration mostly 10 µM; 0.98% of 190,000 active;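 active means percentage of spot-positive cells more than 3 SD above its plate mean, without a fluorescence outlier flag or 80% toxicity; inconclusive means no clear call, values can overlap the other calls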
ROMK primary – human ROMK K+ channel modulation, primary screen; B-score at 10 µM; 2% of 130,000 active; Tet-inducible ROMK, thallium flux fluorescence; actives lie on both sides; P48048; AID 1918;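 active means signal ratio slope over the read window, or its plate-corrected B-score, at least 3 SD from the plate mean, either direction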;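 further: B-score of the F/F0 ratio slope over 7 to 12 s after thallium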
Dynein cargo inh – blocks dynein driven cargo transport along microtubules; 3617.4 mouse cells, GR-EGFP nuclear translocation imaging; test concentration mostly 20 µM; stimulated with dexamethasone, 1 µM; stronger effect = lower value; 0.47% of 220,000 active; z-score, hits read low;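 active means plate z-score of nuclear minus cytoplasmic receptor signal below a set negative limit, without overly bright fluorescence or cell loss, cut at about -3.5 in these data, passing the limit was not always enough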;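 further: z-score of nuclear minus cytoplasmic ring GR-EGFP intensity difference per well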
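Buffer or medium: Induction medium lacking tetracycline, stripped serum | Also added: Dexamethasone agonist, 1.0 µM final, for 30 min | Timing: 48 h induction, 1 h compound, 30 min dex at 37 °C | Detection: Formaldehyde fixation, Hoechst nuclear stain, 10x automated fluorescence imaging | Measure: Nuclear versus cytoplasmic GR-EGFP signal, averaged per well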
KCC2 mod – KCC2 (human) Cl- transport modulation; Q9H2X9; KCC2 cells, thallium flux FluoZin-2 fluorescence; B-score of Tl+ flux slope (higher = more flux/activation; lower = inhibition) at 10 µM; 2.2% of 190,000 active;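 active means thallium flux slope and its plate-corrected score both differing from the plate sample mean at a set confidence after two filtering rounds, in either direction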;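 further: slope of fluorescence scaled to starting intensity during 10 to 20 s after thallium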
Redox H2O2 prof – compounds producing H2O2 with reducing agent – biochemical, NIH compound library profiling, artefact control for MLSCN library redox annotation, primary screen; DTT-dependent redox cycling H2O2, phenol red/HRP absorbance; 100% = 100 µM peroxide control, 0% = buffer; activation, % at 10 µM; 0.03% of 200,000 active; AID 878;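 active means activation of at least 50% relative to the plate's high and low controls in the primary single-dose screen; inactive means activation below 50%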;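 further: compound incubated with DTT at 0.8 mM final as the reducing agent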
KCC2 secondary – confirmation of human KCC2 transport modulators | normalised thallium flux (F/F0 slope) at 10 µM | HEK293-KCC2, thallium flux, FluoZin2 fluorescence; stronger effect = higher value | shares compounds with KCC2 mod | AID 1713 | 15% of 3,700 active;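 active means thallium flux slope above the same plate's solvent-only control mean plus 3 SD; inconclusive means the two replicate wells disagree; inactive means no significant difference from solvent-only control wells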
KCC2 bumet counter – thallium flux despite bumetanide block in KCC2 cells, secondary assay 3. shares compounds with KCC2 mod. HEK293-KCC2 + bumetanide/ouabain, thallium flux FluoZin2; stronger effect = higher value. normalized thallium flux at 10 µM. 49% of 3,700 active. AID 1714;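 active means thallium entry rate above the same plate's blocked-transporter control wells by more than 3 SD; inconclusive means the two repeat wells disagree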;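 further: raw slope of fluorescence over initial fluorescence between 10 and 20 s after thallium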
KCC2 sec2 – KCC2 (human) modulation, second secondary assay; shares compounds with KCC2 mod; HEK293-KCC2, thallium flux FluoZin2 fluorescence; actives lie on both sides; F/F0 rise rate, 10–20 s post-thallium; normalized thallium flux at 10 µM; 23% of 3,700 active; AID 1715;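 active means thallium flux slope more than 3 SD above or below the plate's solvent-only control mean, mostly below; inconclusive means the two repeat wells disagreed; inactive means no significant shift from solvent-only controls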
HEK counter1 – acts in parental HEK cells, KCC2 counter-screen; shares compounds with KCC2 mod; HEK293 parental cells, thallium flux FluoZin2, ouabain; baseline-ratio fluorescence slope, 10–20 s after thallium; thallium flux rate (normalised fluorescence) at 10 µM; 46% of 3,700 active; AID 1716;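 active means thallium flux rate significantly above the same plate's solvent-only control wells, beyond their mean plus 3 SD; inconclusive means the two replicate wells gave conflicting results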
KCC2 retest ouab – confirmation of human KCC2 modulators with ouabain. raw Tl+ flux slope (below DMSO = inhibition, above = activation) at 10 µM. AID 1717. 48% of 3,700 active. HEK293-KCC2, thallium flux FluoZin2 fluorescence; bidirectional: low = inhibitor, high = activator. shares compounds with KCC2 mod;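 active means thallium flux slope beyond 3 SD from same-plate DMSO control mean in most replicates, usually higher, sometimes lower; inconclusive means repeat tests gave conflicting results; inactive means no significant difference from controls in most replicates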;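 further: slope of initial-normalized fluorescence between seconds 10 and 20 after thallium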
HEK293 Tl flux2 – counter-screen for KCC2 modulators: effect in parental HEK293 cells | shares compounds with KCC2 mod | thallium flux FluoZin-2 fluorescence slope | thallium flux slope at 10 µM | 33% of 3,700 active;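 active means thallium flux slope above the same plate's solvent-control mean plus 3 SD in both duplicate wells; inconclusive means duplicate wells that disagreed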;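 further: run without ouabain in cells lacking the KCC2 cotransporter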
A number is an active result; – = inactive; ? = inconclusive; · = no result shown. Shown are actives, neighbours in structure and some others; about 4.1% of the full set was active somewhere.

SMILES	Autophagy mod	ROMK primary	Dynein cargo inh	KCC2 mod	Redox H2O2 prof	KCC2 secondary	KCC2 bumet counter	KCC2 sec2	HEK counter1	KCC2 retest ouab	HEK293 Tl flux2
Cc1cc(N)n2ncc(-c3ccc(Cl)cc3)c2n1	–	·	–	–	–	·	·	·	·	·	·
O=C(NC(=S)Nc1ccccn1)c1ccccc1	·	–	–	9.13	·	–	0.0173	–	?	0.0271	–
Cc1nn(-c2ccccc2)c(N)c1-c1ccccc1	–	–	–	–	–	·	·	·	·	·	·
Cc1ccc(OCC(=O)N/N=C\c2cccs2)c([N+](=O)[O-])c1	–	–	–	–	–	·	·	·	·	·	·
CCOCCCn1c(C)nc2c[n+](CC(=O)c3ccc4ccccc4c3)cc(Br)c21	·	–	–	–	·	·	·	·	·	·	·
CS/C(N)=N/C(=S)Nc1cccc(Cl)c1	·	·	–	7.5	·	–	0.018	–	?	–	?
Oc1c(Br)cc(Br)cc1/C=N/NC(=S)N[C@H]1CC2C=CC1C2 (stereo partly specified)	·	·	–	4.76	·	–	0.014	–	0.0102	?	–
COc1ccccc1Nc1nnc(SCc2nnc(-c3cc(OC)c(OC)c(OC)c3)o2)s1	–	–	–	–	–	·	·	·	·	·	·
COc1ccc(Nc2cc(C)c3ccc(O)cc3n2)cc1	·	–	–	–	·	–	–	–	?	–	–
O=C(NC(=S)N1CCc2ccccc21)c1ccc(Br)o1	–	·	–	64.6	–	0.0632	0.0859	0.0899	0.0984	0.0902	0.108
O=[N+]([O-])c1ccc(NC2CCN(Cc3ccccc3)CC2)c([N+](=O)[O-])c1	–	–	–	-5.2	–	–	–	0.022	–	?	–
Cc1ccc(-n2c(-c3cccc(C)c3)n[nH]c2=S)cc1	–	·	–	5.85	–	–	0.0203	–	0.0142	0.021	0.0166
CCCC(c1nnnn1CC1CCCO1)N1CCN(c2nc3ccccc3s2)CC1 (stereo unspecified)	–	·	–	-3.79	–	–	–	–	–	0.0133	–
CN1c2ccccc2C(C)(C)[C@]12C=Cc1cc(O)ccc1O2	–	–	–	-3.4	–	–	?	–	–	0.016	–
COc1ccc2occ(C(=O)c3cccs3)c2c1	–	–	–	·	–	–	0.00708	–	–	–	–
COc1ccc(CNC(=O)C2COc3ccccc3O2)c(OC)c1 (stereo unspecified)	–	·	–	·	–	–	–	–	–	–	–
Cc1ccc(-n2[nH]c(C)c(C=Nc3ccc(C)cn3)c2=O)cc1	–	·	–	9.4	–	–	0.0198	–	0.0224	?	0.0135
CN(CC(=O)O)c1ccc(C(F)(F)F)cc1[N+](=O)[O-]	–	–	–	–	–	·	·	·	·	·	·
FC(F)(F)c1nc2ccccc2nc1N/N=C\c1ccccc1	–	·	–	·	–	–	0.00588	–	–	–	–
CCN(Cc1ccncc1)C(=O)c1ccc2c(c1)S(=O)(=O)c1ccccc1C2=O	–	–	–	–	–	·	·	·	·	·	·
CCCN1C(=O)/C(=C/c2ccc(C)o2)NC1=S	–	–	–	82.7	–	0.0216	0.12	?	0.0495	0.0846	0.0178
O=C(NC(=O)c1ccccc1O)c1ccc2c(c1)CCO2	·	·	–	–	·	·	·	·	·	·	·
C=CCNC(=S)NNC(=O)c1cc(O)ccc1O	–	–	–	–	–	·	·	·	·	·	·
N#C/C(=C(/O)COC(=O)c1ccccc1O)c1nc2ccccc2s1	–	–	–	-5.13	–	–	–	–	–	0.016	–
CCOC(=O)C1=C(CN2CCN(CCC#N)CC2)NC(=O)NC1c1ccc2c(c1)OCO2 (stereo unspecified)	–	–	–	–	–	·	·	·	·	·	·
SMILES	Autophagy mod	ROMK primary	Dynein cargo inh	KCC2 mod	Redox H2O2 prof	KCC2 secondary	KCC2 bumet counter	KCC2 sec2	HEK counter1	KCC2 retest ouab	HEK293 Tl flux2
CC(NC(=O)CCc1nnc(-c2ccc(-c3ccccc3)cc2)o1)c1nccs1 (stereo unspecified)	–	–	–	-4.11	–	–	–	0.0241	–	–	–
CCCCNC(=S)N/N=C/c1ccc(C)s1	–	–	–	4	–	?	0.027	–	0.012	0.021	0.014
CCn1c(SCC(=O)Nc2nc3ccc(C)cc3s2)nc2c(c1=O)SC(C)C2 (stereo unspecified)	–	·	–	–	–	·	·	·	·	·	·
CC(Sc1nnc2ccccn12)C(=O)Nc1ccc2c(c1)OCCO2 (stereo unspecified)	–	–	–	·	–	–	–	–	–	–	–
O=C(c1nn2c(C(F)(F)F)cc(-c3ccco3)nc2c1Br)N1CCCc2ccccc21	–	–	–	·	–	?	–	0.025	–	?	–
O=C(Nc1ccc(Cl)c(Cl)c1)N(CCCN1CCOCC1)Cc1cccs1	–	·	–	-3.01	–	–	–	–	–	–	–
CCc1nnc(NC(=O)c2ccc(S(=O)(=O)N(CC(C)C)CC(C)C)cc2)o1	–	·	–	5.08	–	0.0121	0.0191	–	0.01	0.0217	–
CCCCNC(=S)N/N=C/c1cc(C)ccc1C	–	–	–	4.3	–	?	0.0091	–	0.012	?	0.014
O=C(CN1CCCCC1)NCC1(c2ccccc2)CCCC1	–	–	–	–	–	·	·	·	·	·	·
CC(C)Cn1c(-c2csc(C(C)C)c2)n[nH]c1=S	–	–	–	21	–	0.0152	0.0801	–	0.0315	0.0559	0.0122
O=C(C1CCCN(S(=O)(=O)c2cccc3nsnc23)C1)N1CCc2ccccc21 (stereo unspecified)	–	–	–	·	–	–	–	–	?	–	–
CC/C(Cc1ccccc1)=N\NC(=O)c1cc([N+](=O)[O-])cc([N+](=O)[O-])c1	–	–	–	33.3	–	0.0183	0.0672	?	0.033	0.0454	0.0176
Cc1nn(-c2nc3ccccc3[nH]2)c(N)c1-c1ccccc1	–	–	–	2.55	–	–	0.0123	–	0.0106	?	0.0139
CC(=O)c1sc2nsc(SCCN3CCCC3)c2c1N	·	·	–	–	·	·	·	·	·	·	·
C/C(=N/NC(=O)c1ccc(Br)o1)C(C)C	–	–	–	–	–	·	·	·	·	·	·
